Assay results published in ChEMBL document CHEMBL1159098, “A new series of flavones, thioflavones, and flavanones as selective monoamine oxidase-B inhibitors” (Bioorg Med Chem, 2010).

Legend:
[1] = target: T1, Amine oxidase [flavin-containing] A (Homo sapiens, UniProt P21397); experiment: Inhibition of human recombinant MAOA expressed in BTI-TN-5B1-4 cells at 100 uM by para-tyramine oxidation assay; assay type: cell-based; conditions: human, bti-tn-5b1-4, 100 µM
T1 sequence (P21397 whole entry): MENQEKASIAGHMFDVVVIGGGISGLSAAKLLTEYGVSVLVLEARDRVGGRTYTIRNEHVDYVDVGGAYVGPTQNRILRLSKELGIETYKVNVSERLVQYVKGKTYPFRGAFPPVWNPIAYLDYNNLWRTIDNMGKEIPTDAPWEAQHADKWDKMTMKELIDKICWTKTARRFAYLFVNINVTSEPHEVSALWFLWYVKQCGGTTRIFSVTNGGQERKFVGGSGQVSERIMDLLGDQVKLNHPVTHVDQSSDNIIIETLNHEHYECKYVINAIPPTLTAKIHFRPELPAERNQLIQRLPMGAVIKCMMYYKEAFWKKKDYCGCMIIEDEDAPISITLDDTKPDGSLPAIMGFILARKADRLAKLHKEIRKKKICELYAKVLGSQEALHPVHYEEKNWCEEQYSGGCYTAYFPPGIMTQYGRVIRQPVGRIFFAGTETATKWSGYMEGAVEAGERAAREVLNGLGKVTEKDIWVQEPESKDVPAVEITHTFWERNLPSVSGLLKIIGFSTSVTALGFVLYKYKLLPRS

[2] = target: T2, Amine oxidase [flavin-containing] B (Homo sapiens, UniProt P27338); assay type: cell-based, BTI-TN-5B1-4
T2 sequence (P27338 whole entry): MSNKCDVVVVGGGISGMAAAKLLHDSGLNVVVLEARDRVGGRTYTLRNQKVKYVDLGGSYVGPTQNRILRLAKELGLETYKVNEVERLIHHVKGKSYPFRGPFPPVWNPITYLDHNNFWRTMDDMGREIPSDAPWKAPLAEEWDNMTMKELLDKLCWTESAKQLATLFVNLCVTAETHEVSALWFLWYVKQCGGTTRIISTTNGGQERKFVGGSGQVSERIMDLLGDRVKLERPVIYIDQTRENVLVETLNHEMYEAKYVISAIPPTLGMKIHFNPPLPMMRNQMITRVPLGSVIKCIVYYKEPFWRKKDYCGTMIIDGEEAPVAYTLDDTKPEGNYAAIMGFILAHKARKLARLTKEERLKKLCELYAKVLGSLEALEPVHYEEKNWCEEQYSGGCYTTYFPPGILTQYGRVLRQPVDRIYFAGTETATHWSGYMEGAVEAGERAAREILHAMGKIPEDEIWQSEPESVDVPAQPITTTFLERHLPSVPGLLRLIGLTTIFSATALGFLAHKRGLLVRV

[3] = species: Homo sapiens; experiment: Selectivity for human MAOB over human MAOA
Summary of the method: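 Selectivity index = IC50(hMAO-A)/IC50(hMAO-B), both from Amplex Red/p-tyramine fluorimetric assays on insect-cell recombinant enzymes.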

[4] = target: T2, Amine oxidase [flavin-containing] B; experiment: Inhibition of human recombinant MAOB expressed in BTI-TN-5B1-4 cells at 100 nM before washing by centrifugation-ultrafiltration method; assay type: cell-based; conditions: BTI-TN-5B1-4, human
Summary of the method: (§1)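 Recombinant hMAO-B was incubated with one concentration of inhibitor in 0.05 M sodium phosphate pH 7.4 for 15 min at 37 °C. One aliquot was kept at 4 °C unwashed. The rest was washed three times by 30 kDa ultrafiltration (9000g, 20 min, 4 °C) and resuspended in buffer.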

[5] = target: T2, Amine oxidase [flavin-containing] B; experiment: Inhibition of human recombinant MAOB expressed in BTI-TN-5B1-4 cells at 100 nM after repeated washing by centrifugation-ultrafiltration method; assay type: cell-based; conditions: BTI-TN-5B1-4, human; summary of the method: as §1
[6] = target: T1, Amine oxidase [flavin-containing] A; experiment: Inhibition of human recombinant MAOA expressed in BTI-TN-5B1-4 cells at 500 uM before washing by centrifugation-ultrafiltration method; assay type: cell-based; conditions: BTI-TN-5B1-4, human
[7] = target: T2, Amine oxidase [flavin-containing] B; experiment: Inhibition of human recombinant MAOB expressed in BTI-TN-5B1-4 cells at 1 mM by para-tyramine oxidation assay; assay type: cell-based; conditions: bti-tn-5b1-4, 1000 µM
[8] = target: T1, Amine oxidase [flavin-containing] A; experiment: Inhibition of human MAOA
Summary of the method: (§2)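 Recombinant human MAO-A or -B as microsomes from baculovirus-infected BTI-TN-5B1-4 insect cells, dosed to oxidize 165 pmol p-tyramine/min in controls (A 1.1 µg, B 7.5 µg protein). Preincubated with inhibitor 15 min at 37 °C in 0.05 M sodium phosphate pH 7.4. Started with 1 mM p-tyramine, 200 µM Amplex Red, 1 U/ml HRP (final). Resorufin fluorescence (ex 545/em 590 nm) read over 15 min at 37 °C, background subtracted.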

[9] = target: T2, Amine oxidase [flavin-containing] B; experiment: Inhibition of human MAOB; summary of the method: as §2

## Cc1ccc2c(c1)OC(c1ccc(F)cc1)CC2=O (racemic)
[1]
  inhibition (INH): Not Active
[2]
  IC50: 130 nM
[3]
  Ratio IC50: > 769
[4]
  inhibition at 0.1 µM: 38.4%
[5]
  inhibition at 0.1 µM: 36.5%

## O=C(NCCN1CCOCC1)c1ccc(Cl)cc1 [MOCLOBEMIDE]
[6]
  inhibition at 500 µM: 84.8%
[7]
  inhibition (INH): Not Active

## O=c1cc(-c2ccc(O)cc2)oc2cc(O)cc(O)c12 [APIGENIN]
[8]
  IC50: 1700 nM
[9]
  IC50: 12800 nM
